Published values of several laboratories.
Target: Fibroblast growth factor receptor 2 (FGFR2, Homo sapiens, UniProt P21802)

C[C@@H](c1ccc(-n2cnc3c(N)ncnc32)cc1)N1CCc2nn(C)c(Cc3ccccc3)c2C1=O — remaining binding (binding, competition with immobilised ligand; 0.1 µM): 72%
O=C(O)c1cc(-c2ccc(C3CCNCC3)cc2)c2ccc(-c3ccc(C(F)(F)F)cc3)cc2c1 — remaining binding (cell-free assay, competition with immobilised ligand; 1 µM): 100%
O=C(Nc1c[nH]nc1C(=O)NC1CCNCC1)c1cc(F)cc(F)c1 — remaining binding (binding, competition with immobilised ligand; 1 µM): 100%
CN(c1nccc(-c2cnn3ncccc23)n1)C1CC1 — remaining binding (binding; 1 µM): 100%
CCN1CCN(Cc2ccc(C(=O)Nc3ccc(C)c(Oc4ccc5c(c4)CC(=O)N5)c3)cc2C(F)(F)F)CC1 — remaining binding (binding, competition with immobilised ligand; 1 µM): 83%
Cc1cnn2ncc(-c3ccnc(N(C)C)n3)c2c1 — remaining binding (binding; 1 µM): 98%
CNC(=O)[C@@H]1CC[C@@H](n2c(-c3ccc4cnccc4c3)nc3ccc(C(=O)NCc4cccc(C(N)=O)c4)cc32)C1 — remaining binding (binding, competition with immobilised ligand; 1 µM): 96%
O=C(NCCCN1CCOCC1)c1ccc(Nc2nccc(-c3cc4ccccc4s3)n2)cc1 — remaining binding (binding, competition with immobilised ligand; 1 µM): 84%
Cc1c(C(=O)O)cc(-c2ccc(C3CCNCC3)cc2)c2ccc(-c3ccc(C(F)(F)F)cc3)cc12 — remaining binding (cell-free assay, competition with immobilised ligand; 1 µM): 100%
N[C@H]1CCN(c2nccc(-c3cnn4ncccc34)n2)C1 — remaining binding (binding; 1 µM): 92%
COc1ncc2cc3ccccc3nc2c1C#N — remaining binding (cell-free assay, competition with immobilised ligand; 5 µM): 93%
Nc1ncc2c(n1)-c1c([nH]c3ccc(C#CC4CC4)cc13)CCCC2 — remaining binding (binding, competition with immobilised ligand; 1 µM): 99%
CN(C)c1nccc(-c2cnn3ncccc23)n1 — remaining binding (binding; 1 µM): 100%
C[C@H](NC(=O)c1cnc2n1[C@](C)(Cc1ccc(C#N)cc1)C(=O)N2c1cc(Cl)c(F)c(Cl)c1)C(=O)NC1(c2ccccn2)CC1 — remaining binding (cell-free assay, competition with immobilised ligand; 1 µM): 100%
Cc1cnc(Nc2ccc(C(=O)N3CCC(N4CCCC4)CC3)cc2)nc1-c1cc2ccccc2s1 — remaining binding (binding, competition with immobilised ligand; 1 µM): 14%
CC1CCCN1c1nccc(-c2cnn3ncccc23)n1 (stereo not shown) — remaining binding (binding; 1 µM): 100%
C[C@@H]1CN(c2ccc3ncc(-c4ccc5[nH]nc(C6CC6)c5c4)n3n2)C[C@H](C)O1 — remaining binding (binding, competition with immobilised ligand; 0.5 µM): 100%
O=C(O)[C@H]1[C@H](Cn2nnc3ccccc3c2=O)CC[C@@H]1C(=O)c1ccc(OCCC2CCOCC2)cc1 — remaining binding (cell-free assay, competition with immobilised ligand; 1 µM): 100%
O=C(c1ccc(Nc2nccc(-c3cc4ccccc4s3)n2)cc1)N1CCC(N2CCCC2)CC1 — remaining binding (binding, competition with immobilised ligand; 1 µM): 77%
Cc1cc(-n2nc(Cc3cc(F)cc(C(F)(F)F)c3)nc2C)ccc1C(N)=O — remaining binding (cell-free assay, competition with immobilised ligand; 1 µM): 100%
C[C@H]1CCN(c2nccc(-c3cnn4ncccc34)n2)C1 — remaining binding (binding; 1 µM): 100%
Cc1cc(C)c(-n2ccn3nc(-c4cccnc4)cc23)cc1NC(=O)c1cc(C#N)cc(S(F)(F)(F)(F)F)c1 — remaining binding (cell-free assay, competition with immobilised ligand; 0.1 µM): 84.3%
COc1cnc(Nc2cccc(S(N)(=O)=O)c2)nc1N1CCN(c2ccccc2)CC1 — remaining binding (binding, competition with immobilised ligand; 1 µM): 90%
Cc1nccc(COC(=O)N2C[C@@H]3[C@@H](CNC(=O)c4ccc5[nH]nnc5c4)[C@@H]3C2)n1 — remaining binding (cell-free assay, competition with immobilised ligand; 1 µM): 78%
CN(C)c1nccc(-c2cnc3ncccn23)n1 — remaining binding (binding; 1 µM): 100%
